The text below walks through data of ChEMBL document CHEMBL1152384, “First steps in the direction of synthetic, allosteric, direct inhibitors of thrombin and factor Xa” (Bioorg Med Chem Lett, 2009).

Activity calls are given as the source filed them. No cut-off for these calls is given here.

Test [1] has as its target Prothrombin (Homo sapiens) (UniProt P00734). Briefly: Inhibition of human thrombin assessed as residual activity at < 4.3 mM by spectrophotometry. An outline of the steps: (§1)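 Thrombin activity read spectrophotometrically as the initial rate of hydrolysis of the chromogenic substrate Spectrozyme TH, with and without benzofuran inhibitor. Residual activity is expressed relative to the uninhibited enzyme.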

For test [2], the target named is Coagulation factor X (Homo sapiens) (UniProt P00742). Briefly: Inhibition of human factor 10a assessed as residual activity at < 4.3 mM by spectrophotometry. An outline of the steps: (§2)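 Factor Xa activity followed by spectrophotometric measurement of the initial rate of hydrolysis of the chromogenic substrate S-2772, with and without benzofuran inhibitor. Residual activity is taken relative to the uninhibited enzyme.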
Chain of Coagulation factor X (Homo sapiens) (P00742 41-179 limits assumed): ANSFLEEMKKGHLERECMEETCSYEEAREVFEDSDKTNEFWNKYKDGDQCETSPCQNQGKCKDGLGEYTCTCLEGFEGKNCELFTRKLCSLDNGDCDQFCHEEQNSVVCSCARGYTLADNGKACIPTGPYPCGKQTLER
Chain of Coagulation factor X (Homo sapiens) (P00742 235-488 limits assumed): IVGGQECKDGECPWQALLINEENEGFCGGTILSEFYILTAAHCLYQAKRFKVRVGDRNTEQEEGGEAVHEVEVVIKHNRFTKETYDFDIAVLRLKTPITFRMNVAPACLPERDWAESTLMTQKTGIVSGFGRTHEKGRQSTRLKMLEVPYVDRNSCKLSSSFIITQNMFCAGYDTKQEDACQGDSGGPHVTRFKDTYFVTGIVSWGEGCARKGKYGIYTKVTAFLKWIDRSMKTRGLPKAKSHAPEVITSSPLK

Test [3] shares this target. Briefly: Inhibition of human factor 10a assessed as residual activity at […] by spectrophotometry. A digest of the protocol:
as §2

Test [4] has as its target Prothrombin (Homo sapiens) (UniProt P00734). Briefly: Inhibition of human thrombin assessed as residual activity at 2.9 mM by spectrophotometry. A digest of the protocol:
as §1

Test [5] has the same target. In words: Inhibition of human thrombin assessed as residual activity at 400 uM by spectrophotometry. An outline of the steps: as §1
Test [6] addresses Coagulation factor X (Homo sapiens) (UniProt P00742). In words: Inhibition of human factor 10a assessed as residual activity at 2.6 mM by spectrophotometry. A digest of the protocol: as §2
The target is the same in test [7]. In words: Inhibition of human factor 10a assessed as decrease in catalytic rate per uM of S-2772 hydrolysis at 2.6 mM by Michaelis-Menten analysis relative to control. A digest of the protocol: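 Factor Xa kinetics: initial rates of S-2772 hydrolysis measured spectrophotometrically at pH 7.4 and 25 °C over a range of substrate levels, with and without inhibitor. The hyperbolic dependence of rate on substrate was fitted to obtain KM and VMAX. Catalytic rate was compared with the inhibitor-free reaction.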

Test [8] deals with Prothrombin (Homo sapiens) (UniProt P00734). In words: Inhibition of human thrombin assessed as residual activity at 4.3 mM by spectrophotometry. An outline of the steps: as §1

Take `COc1cc2oc(C)c(CO)c2cc1O`: the outcome in test [1] and in test [2] was inactive.
Take `CCOC(=O)CCc1c(C)oc2cc(OC)c(O)cc12`: the outcome in test [1] and in test [2] was inactive.
In the case of `COc1cc2oc(C)c(C(=O)O)c2cc1O`, the result in test [3] and in test [5] was Active. For the same molecule, the Activity in test [4] is more than 40%.
On to `Cc1oc2cc(OS(=O)(=O)O)c(OS(=O)(=O)O)cc2c1C(=O)O`, for which the results for the Activity in test [6] and in test [4] were 75% and more than 40%, respectively. Further, the result in test [3] and in test [5] was Active.
In the case of `COc1cc2oc(C)c(C(=O)O)c2cc1OS(=O)(=O)O`, the Activity in test [6] was 42%; in test [4] it was more than 40%. In addition, the result in test [3] and in test [5] was Active.
`CCOC(=O)c1c(C)oc2cc(OC)c(OS(=O)(=O)O)cc12`: the outcome in test [1] and in test [2] was inactive.
For the molecule `COc1cc2oc(C)c(CCC(=O)O)c2cc1OS(=O)(=O)O`, the result in test [3] and in test [5] was Active. For the same molecule, the Activity in test [4] was more than 40%.
For the molecule `CCOC(=O)CCc1c(C)oc2cc(OC)c(OS(=O)(=O)O)cc12`, the outcome in test [1] and in test [2] was inactive.
Turning to `CCOC(=O)c1c(C)oc2cc(O)c(O)cc12`, the result in test [1] and in test [2] was inactive.
As for `CCOC(=O)c1c(C)oc2cc(OC)c(O)cc12`, the result in test [1] and in test [2] was inactive.
Turning to `COc1cc2c(C(=O)O)c(C)oc2cc1OS(=O)(=O)O`, the fold change (FC) in test [7] amounted to 3.6. Further, the outcome in test [8], in test [3] and in test [5] was Active. Also, the Activity in test [6] was 86%; in test [4], more than 40%.
On to `COc1cc2oc(C)c(CCC(=O)O)c2cc1O`, for which the Activity in test [6] and in test [4] was more than 40% each time. Further, the result in test [3] and in test [5] was Active.
In the case of `Cc1oc2cc(O)c(O)cc2c1C(=O)O`, the result in test [3] and in test [5] was Active. The Activity in test [4] was more than 40%.
As to `COc1cc2oc(C)c(COS(=O)(=O)O)c2cc1OS(=O)(=O)O`, the result in test [1] and in test [2] was inactive.
Turning to `CCOC(=O)c1c(C)oc2cc(OS(=O)(=O)O)c(OC)cc12`, the outcome in test [1] and in test [2] was inactive.
On to `CCOC(=O)c1c(C)oc2cc(OS(=O)(=O)O)c(OS(=O)(=O)O)cc12`, for which the result in test [1] and in test [2] was inactive.
For the molecule `CCOC(=O)c1c(C)oc2cc(O)c(OC)cc12`, the result in test [1] and in test [2] was inactive.
